Tests used:
LPA3 [1] = target: T1, LPA3 (Homo sapiens, UniProt Q9UBY5); experiment: Fura-2AM Ca2+ mobilization, agonist mode, LPA3-expressing cells; format: cell-based; details: read-out: LPA3 Emax
T1 sequence (Q9UBY5 1-353): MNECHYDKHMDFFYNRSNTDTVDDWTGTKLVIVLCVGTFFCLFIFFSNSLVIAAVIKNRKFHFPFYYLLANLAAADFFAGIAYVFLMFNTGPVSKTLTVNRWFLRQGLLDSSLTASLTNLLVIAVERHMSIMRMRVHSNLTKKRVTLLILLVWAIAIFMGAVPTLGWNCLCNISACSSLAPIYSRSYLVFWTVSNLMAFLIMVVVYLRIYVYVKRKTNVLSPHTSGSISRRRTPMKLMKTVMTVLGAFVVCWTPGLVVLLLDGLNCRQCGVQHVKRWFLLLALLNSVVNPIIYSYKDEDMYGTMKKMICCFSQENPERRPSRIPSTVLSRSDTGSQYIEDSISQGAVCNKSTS

LPA5 [2] = target: T2, LPA5 (Homo sapiens, UniProt Q9H1C0); experiment: Fura-2AM Ca2+ mobilization, agonist mode, LPA5 B103 cells; format: cell-based; details: B103, read-out: LPA5 Emax
T2 sequence (Q9H1C0 whole entry): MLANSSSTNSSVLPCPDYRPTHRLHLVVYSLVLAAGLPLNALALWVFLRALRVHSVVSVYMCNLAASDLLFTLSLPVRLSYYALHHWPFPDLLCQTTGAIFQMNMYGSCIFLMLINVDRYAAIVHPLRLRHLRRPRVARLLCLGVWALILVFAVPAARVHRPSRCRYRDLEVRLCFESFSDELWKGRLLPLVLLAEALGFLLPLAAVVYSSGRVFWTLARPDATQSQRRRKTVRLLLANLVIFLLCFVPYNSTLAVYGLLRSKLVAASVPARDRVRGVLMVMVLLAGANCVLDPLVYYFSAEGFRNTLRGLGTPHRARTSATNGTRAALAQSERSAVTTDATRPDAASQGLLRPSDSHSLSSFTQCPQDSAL

LPA2 = LPA2 (Homo sapiens, UniProt Q9HBW0); experiment: Fura-2AM Ca2+ mobilization, agonist mode, LPA2 DKO MEF cells; format: cell-based; details: for LPA2 agonist activity (in words): Ca2+ mobilization, SAR discussion
Chain of LPA2 (Q9HBW0 whole entry): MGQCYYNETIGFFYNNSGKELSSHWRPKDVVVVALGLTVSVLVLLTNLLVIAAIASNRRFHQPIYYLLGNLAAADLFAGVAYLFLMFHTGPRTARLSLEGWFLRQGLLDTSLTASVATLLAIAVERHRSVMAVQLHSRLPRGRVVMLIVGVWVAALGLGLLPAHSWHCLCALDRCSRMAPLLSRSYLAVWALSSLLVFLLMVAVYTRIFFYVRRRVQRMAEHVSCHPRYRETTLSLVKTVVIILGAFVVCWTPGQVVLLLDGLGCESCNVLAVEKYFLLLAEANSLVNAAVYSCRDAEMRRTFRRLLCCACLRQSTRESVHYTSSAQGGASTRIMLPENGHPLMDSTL

[3] = system: Vector control cells (DKO MEF, RH7777, CHO, B103); experiment: Fura-2AM Ca2+ mobilization in empty vector control cells; format: cell-based; details: read-out: vector EC50
How it was run: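 Cells were loaded with Fura-2AM, and transient Ca2+ mobilization was read as fluorescence on a robotic plate reader. Receptor-expressing lines were CHO (LPA4), DKO MEF (LPA2), RH7777 (LPA1/3) and B103 (LPA5). Vector controls were the same lines transduced with empty vector. […] Values are means of three assays.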

LPA4 [4] = target: T3, LPA4 (Mus musculus, UniProt Q8BLG2); experiment: Fura-2AM Ca2+ mobilization, agonist mode, LPA4 CHO cells; format: cell-based, human; details: read-out: LPA4 Emax
T3 sequence (Q8BLG2 whole entry): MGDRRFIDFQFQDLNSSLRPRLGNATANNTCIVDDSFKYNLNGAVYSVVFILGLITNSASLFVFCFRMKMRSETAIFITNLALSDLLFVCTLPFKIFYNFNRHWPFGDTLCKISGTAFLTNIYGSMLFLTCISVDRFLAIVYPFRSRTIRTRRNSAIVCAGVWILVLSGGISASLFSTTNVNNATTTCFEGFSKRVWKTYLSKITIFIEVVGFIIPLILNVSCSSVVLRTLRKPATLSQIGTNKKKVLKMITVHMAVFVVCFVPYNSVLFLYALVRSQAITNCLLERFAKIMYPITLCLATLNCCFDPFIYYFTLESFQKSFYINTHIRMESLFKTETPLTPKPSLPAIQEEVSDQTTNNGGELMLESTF

LPA3 [5] = target: T1, LPA3; experiment: Ca2+ mobilization antagonist screen against LPA 18:1, LPA3; format: cell-based
LPA4 [6] = target: T3, LPA4; experiment: Ca2+ mobilization antagonist screen against LPA 18:1, LPA4; format: cell-based, human; details: coapplied with LPA 18:1
LPA1 = LPA1 (Homo sapiens, UniProt Q92633); experiment: Ca2+ mobilization antagonist screen against LPA 18:1, LPA1; format: cell-based; details: coapplied with LPA 18:1
Chain of LPA1 (Q92633 whole entry): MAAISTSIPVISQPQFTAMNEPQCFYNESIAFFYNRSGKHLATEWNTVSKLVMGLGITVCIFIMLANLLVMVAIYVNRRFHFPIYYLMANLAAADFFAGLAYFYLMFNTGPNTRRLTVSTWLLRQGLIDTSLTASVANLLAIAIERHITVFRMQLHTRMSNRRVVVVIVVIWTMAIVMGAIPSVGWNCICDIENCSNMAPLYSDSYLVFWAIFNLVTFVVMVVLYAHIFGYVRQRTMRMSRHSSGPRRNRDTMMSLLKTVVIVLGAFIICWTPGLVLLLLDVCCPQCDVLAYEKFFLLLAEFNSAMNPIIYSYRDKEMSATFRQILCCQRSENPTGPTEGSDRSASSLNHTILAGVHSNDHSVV

LPA5 [7] = target: T2, LPA5; experiment: Ca2+ mobilization antagonist screen against LPA 18:1, LPA5; format: cell-based; details: coapplied with LPA 18:1
apoptosis = details: cell-based models of apoptosis; cited from earlier work
[8] = system: radiation-induced apoptosis; details: mice suffering from the acute hematopoietic radiation syndrome; cited from earlier work

Row | SMILES | EC50 [3] [µM] | LPA2 agonist activity (in words) (LPA2) | further results
1 | CCCCCCCC/C=C\CCCCCCCC(=O)OC[C@@H](O)COP(=O)(O)O [LPA 18:1, 1-acyl-2-hydroxy-sn-3-glycerophosphate] | > 10 |  | Emax (LPA3 [1]): 100%; Emax (LPA5 [2]): 100%; Emax (LPA2; MEF, read-out: LPA2 Emax): 100%; Emax (LPA4 [4]): 100%
2 | O=C(O)c1ccc2c(c1)S(=O)(=O)N(CCCCN1C(=O)c3cccc4cccc(c34)C1=O)C2=O [Compound 9, 2-(4-(1,3-dioxo-1H-benzo[de]isoquinolin-2(3H)-yl)butyl)-3-oxo-2,3-dihydrobenzo[d]isothiazole-6-carboxylic acid 1,1-dioxide] | > 10 |  | 
3 | O=C(O)c1ccc(Br)cc1S(=O)(=O)NCCCCN1C(=O)c2cccc3cccc(c23)C1=O [Compound 8b] | > 10 | more potent than compound 4 | 
4 | O=C(O)c1cc(Cl)ccc1S(=O)(=O)NCCCCN1C(=O)c2cccc3cccc(c23)C1=O [Compound 11d, 5-chloro-2-(N-(4-(1,3-dioxo-1H-benzo[de]isoquinolin-2(3H)-yl)butyl)sulfamoyl)benzoic acid] | > 10 |  | 
5 | O=C(O)c1cc(F)ccc1S(=O)(=O)NCCCCN1C(=O)c2cccc3cccc(c23)C1=O [Compound 11c] | > 10 |  | 
6 | O=C(O)c1ccccc1S(=O)(=O)NCCCCN1C(=O)c2ccccc2C1=O [Compound 7a, 2-[4-(1,3-Dioxo-1,3-dihydroisoindol-2-yl)butylsulfamoyl]benzoic acid] | > 10 |  | EC50 (LPA2): > 10 µM
7 | O=C(O)c1ccccc1S(=O)(=O)NCCCN1C(=O)c2cccc3cccc(c23)C1=O [Compound 4, 2-(N-(3-(1,3-dioxo-1H-benzo[de]isoquinolin-2(3H)-yl)propyl)sulfamoyl)benzoic acid] | > 10 |  | IC50 (LPA3 [5]): > 10 µM; LPA4 inhibition (antagonist activity) (LPA4 [6]): without activating or inhibiting; EC50 (LPA2): ~2 µM; LPA1 inhibition (antagonist activity) (LPA1): without activating or inhibiting; LPA5 inhibition (antagonist activity) (LPA5 [7]): without activating or inhibiting
8 | O=C(O)c1cc(Br)ccc1S(=O)(=O)NCCCCN1C(=O)c2cccc3cccc(c23)C1=O [Compound 8c] | > 10 |  | 
9 | O=C(O)c1ccccc1S(=O)(=O)NCCCCCN1C(=O)c2cccc3cccc(c23)C1=O [Compound 6] | > 10 |  | 
10 | O=C(O)c1cccc(S(=O)(=O)NCCCCN2C(=O)c3cccc4cccc(c34)C2=O)c1 [Compound 11a] | > 10 | abolished the activity at LPA2 | 
11 | O=C(O)c1ccc(C(=O)O)c(S(=O)(=O)NCCCCN2C(=O)c3cccc4cccc(c34)C2=O)c1 [Compound 10, 2-(N-(4-(1,3-dioxo-1H-benzo[de]isoquinolin-2(3H)-yl)butyl)sulfamoyl)terephthalic acid] | > 10 | considerably less potent than the compound 9 | 
12 | O=C(O)c1ccc(S(=O)(=O)NCCCCN2C(=O)c3cccc4cccc(c34)C2=O)cc1 [Compound 11b] | > 10 | abolished the activity at LPA2 | 
13 | COc1ccc(C(=O)O)c(S(=O)(=O)NCCCCN2C(=O)c3cccc4cccc(c34)C2=O)c1 [Compound 8a] | > 10 | very weak agonist activity | 
14 | O=C(O)c1ccccc1SCCCN1C(=O)c2cccc3cccc(c23)C1=O [GRI-977143] | > 10 |  | antiapoptotic efficacy (apoptosis): showed antiapoptotic efficacy; efficacy against radiation-induced apoptosis [8]: modestly efficacious
15 | O=C1C(=O)N(CCCCNS(=O)(=O)c2ccccc2C(=O)O)c2ccccc21 [Compound 7b, 2-(N-(4-(2,3-dioxoindolin-1-yl)butyl)sulfamoyl)benzoic acid] | > 10 |  | EC50 (LPA2): > 10 µM
16 | O=C(O)c1ccccc1S(=O)(=O)NCCCCN1C(=O)c2cccc3cccc(c23)C1=O [Compound 5] | > 10 |  | 

From paper PMC4148159 (Journal of Medicinal Chemistry, 2014)
